species: Homo sapiens; experiment: Cytotoxicity against ovarian OVCAR-3; type: functional; settings: not given
In short: (§1)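 NCI human cancer cell line screen. Compounds were tested from 10^-4 to 10^-8 M, and GI50 was taken as the concentration giving 50% growth inhibition. Agents whose mean graph midpoint across about 55 lines was 10 μM or less on the first determination were assayed a second time, with standard deviations calculated. Agents above 10 μM were not evaluated further.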

SMILES	GI50
O=C1c2c(O)ccc(NCc3cc(O)ccc3O)c2CN1CCc1ccc(F)cc1	8.8 µM
CCCCCCNC(=O)c1cc(NCc2cc(O)ccc2O)ccc1O	4 µM
O=c1oc2ccc(NCc3cc(O)ccc3O)cc2c(=O)n1CCc1ccc(F)cc1	2.8 µM
CCCCCCn1c(=O)oc2ccc(NCc3cc(O)ccc3O)cc2c1=O	1.7 µM
Oc1ccc(O)c(CNc2ccc(O)c(/C=C\CCc3ccccc3)c2)c1	21.9 µM
COc1ccc(NCc2cc(O)ccc2O)c2c1C(=O)N(CCc1ccc(F)cc1)C2	8.4 µM
Oc1ccc(O)c(CNc2ccc(O)c(/C=C/CCc3ccccc3)c2)c1	20.4 µM
O=C(NCCc1ccccc1)c1cc(NCc2cc(O)ccc2O)ccc1O	7.7 µM
O=c1oc2ccc(NCc3cc(O)ccc3O)cc2c(=O)n1CCc1ccccc1	3.6 µM
O=C1c2c(O)ccc(NCc3cc(O)ccc3O)c2CN1CCc1ccccc1	6.2 µM
O=C(NCCc1ccc(F)cc1)c1cc(NCc2cc(O)ccc2O)ccc1O	0.15 µM

species: Homo sapiens; experiment: Cytotoxicity against CNS SF-539; type: functional; settings: CNSSF-539; in short: as §1

SMILES	GI50
O=C1c2c(O)ccc(NCc3cc(O)ccc3O)c2CN1CCc1ccc(F)cc1	14.4 µM
CCCCCCNC(=O)c1cc(NCc2cc(O)ccc2O)ccc1O	2.3 µM
O=c1oc2ccc(NCc3cc(O)ccc3O)cc2c(=O)n1CCc1ccc(F)cc1	5.1 µM
CCCCCCn1c(=O)oc2ccc(NCc3cc(O)ccc3O)cc2c1=O	2.4 µM
Oc1ccc(O)c(CNc2ccc(O)c(/C=C\CCc3ccccc3)c2)c1	11.6 µM
COc1ccc(NCc2cc(O)ccc2O)c2c1C(=O)N(CCc1ccc(F)cc1)C2	14.4 µM
Oc1ccc(O)c(CNc2ccc(O)c(/C=C/CCc3ccccc3)c2)c1	16.3 µM
O=C(NCCc1ccccc1)c1cc(NCc2cc(O)ccc2O)ccc1O	17 µM
O=c1oc2ccc(NCc3cc(O)ccc3O)cc2c(=O)n1CCc1ccccc1	8.9 µM
O=C1c2c(O)ccc(NCc3cc(O)ccc3O)c2CN1CCc1ccccc1	23.1 µM
O=C(NCCc1ccc(F)cc1)c1cc(NCc2cc(O)ccc2O)ccc1O	0.32 µM

species: Homo sapiens; experiment: Cytotoxicity against colon HCT116; type: functional; settings: HCT-116; in short: as §1

SMILES	GI50
O=C1c2c(O)ccc(NCc3cc(O)ccc3O)c2CN1CCc1ccc(F)cc1	18.7 µM
CCCCCCNC(=O)c1cc(NCc2cc(O)ccc2O)ccc1O	17 µM
O=c1oc2ccc(NCc3cc(O)ccc3O)cc2c(=O)n1CCc1ccc(F)cc1	4.2 µM
CCCCCCn1c(=O)oc2ccc(NCc3cc(O)ccc3O)cc2c1=O	3.2 µM
Oc1ccc(O)c(CNc2ccc(O)c(/C=C\CCc3ccccc3)c2)c1	19.3 µM
COc1ccc(NCc2cc(O)ccc2O)c2c1C(=O)N(CCc1ccc(F)cc1)C2	20.4 µM
Oc1ccc(O)c(CNc2ccc(O)c(/C=C/CCc3ccccc3)c2)c1	30.4 µM
O=C(NCCc1ccccc1)c1cc(NCc2cc(O)ccc2O)ccc1O	18 µM
O=c1oc2ccc(NCc3cc(O)ccc3O)cc2c(=O)n1CCc1ccccc1	4.6 µM
O=C1c2c(O)ccc(NCc3cc(O)ccc3O)c2CN1CCc1ccccc1	19.9 µM
O=C(NCCc1ccc(F)cc1)c1cc(NCc2cc(O)ccc2O)ccc1O	0.33 µM

system: not listed separately; experiment: (§2) Cytotoxicity against leukemia CCRF-CEM; type: cell-based; settings: human, CCRF-CEM leukemia cells

SMILES	GI50
O=c1oc2ccc(NCc3cc(O)ccc3O)cc2c(=O)n1CCc1ccccc1	1.3 µM

target: Tubulin (Bos taurus); experiment: Inhibition of tubulin polymerization at concentration 10 uM; settings: not given

SMILES	IC50
COc1ccc(NCc2cc(O)ccc2O)c2c1C(=O)N(CCc1ccccc1)C2	9.5 µM

species: Homo sapiens; experiment: Cytotoxicity against lung HOP-62; type: functional; settings: not given; in short: as §1

SMILES	GI50
O=C1c2c(O)ccc(NCc3cc(O)ccc3O)c2CN1CCc1ccc(F)cc1	19.6 µM
CCCCCCNC(=O)c1cc(NCc2cc(O)ccc2O)ccc1O	19 µM
O=c1oc2ccc(NCc3cc(O)ccc3O)cc2c(=O)n1CCc1ccc(F)cc1	17.2 µM
CCCCCCn1c(=O)oc2ccc(NCc3cc(O)ccc3O)cc2c1=O	14.8 µM
Oc1ccc(O)c(CNc2ccc(O)c(/C=C\CCc3ccccc3)c2)c1	20.5 µM
COc1ccc(NCc2cc(O)ccc2O)c2c1C(=O)N(CCc1ccc(F)cc1)C2	31.4 µM
Oc1ccc(O)c(CNc2ccc(O)c(/C=C/CCc3ccccc3)c2)c1	35.4 µM
O=C(NCCc1ccccc1)c1cc(NCc2cc(O)ccc2O)ccc1O	20 µM
O=c1oc2ccc(NCc3cc(O)ccc3O)cc2c(=O)n1CCc1ccccc1	21.4 µM
O=C1c2c(O)ccc(NCc3cc(O)ccc3O)c2CN1CCc1ccccc1	26.8 µM
O=C(NCCc1ccc(F)cc1)c1cc(NCc2cc(O)ccc2O)ccc1O	0.28 µM

species: Homo sapiens; experiment: Cytotoxicity against breast MDA-MB-435; type: functional; settings: not given; in short: as §1

SMILES	GI50
O=C1c2c(O)ccc(NCc3cc(O)ccc3O)c2CN1CCc1ccc(F)cc1	15.6 µM
CCCCCCNC(=O)c1cc(NCc2cc(O)ccc2O)ccc1O	15 µM
O=c1oc2ccc(NCc3cc(O)ccc3O)cc2c(=O)n1CCc1ccc(F)cc1	4.9 µM
CCCCCCn1c(=O)oc2ccc(NCc3cc(O)ccc3O)cc2c1=O	3.9 µM
Oc1ccc(O)c(CNc2ccc(O)c(/C=C\CCc3ccccc3)c2)c1	17.1 µM
COc1ccc(NCc2cc(O)ccc2O)c2c1C(=O)N(CCc1ccc(F)cc1)C2	14 µM
Oc1ccc(O)c(CNc2ccc(O)c(/C=C/CCc3ccccc3)c2)c1	5.7 µM
O=C(NCCc1ccccc1)c1cc(NCc2cc(O)ccc2O)ccc1O	19 µM
O=c1oc2ccc(NCc3cc(O)ccc3O)cc2c(=O)n1CCc1ccccc1	5.6 µM
O=C1c2c(O)ccc(NCc3cc(O)ccc3O)c2CN1CCc1ccccc1	14.8 µM
O=C(NCCc1ccc(F)cc1)c1cc(NCc2cc(O)ccc2O)ccc1O	0.047 µM

species: Homo sapiens; experiment: Cytotoxicity against prostate DU-145; type: functional; settings: DU-145, Prostate gland; in short: as §1

SMILES	GI50
O=C1c2c(O)ccc(NCc3cc(O)ccc3O)c2CN1CCc1ccc(F)cc1	24.6 µM
CCCCCCNC(=O)c1cc(NCc2cc(O)ccc2O)ccc1O	15 µM
O=c1oc2ccc(NCc3cc(O)ccc3O)cc2c(=O)n1CCc1ccc(F)cc1	17.7 µM
CCCCCCn1c(=O)oc2ccc(NCc3cc(O)ccc3O)cc2c1=O	13.8 µM
Oc1ccc(O)c(CNc2ccc(O)c(/C=C\CCc3ccccc3)c2)c1	34 µM
COc1ccc(NCc2cc(O)ccc2O)c2c1C(=O)N(CCc1ccc(F)cc1)C2	16.1 µM
Oc1ccc(O)c(CNc2ccc(O)c(/C=C/CCc3ccccc3)c2)c1	18.7 µM
O=C(NCCc1ccccc1)c1cc(NCc2cc(O)ccc2O)ccc1O	16 µM
O=c1oc2ccc(NCc3cc(O)ccc3O)cc2c(=O)n1CCc1ccccc1	15.3 µM
O=C1c2c(O)ccc(NCc3cc(O)ccc3O)c2CN1CCc1ccccc1	14.5 µM
O=C(NCCc1ccc(F)cc1)c1cc(NCc2cc(O)ccc2O)ccc1O	0.27 µM

system: not listed separately; experiment: as §2; type: functional; settings: Homo sapiens; in short: as §1

SMILES	GI50
O=C1c2c(O)ccc(NCc3cc(O)ccc3O)c2CN1CCc1ccc(F)cc1	1.8 µM
CCCCCCNC(=O)c1cc(NCc2cc(O)ccc2O)ccc1O	0.56 µM
O=c1oc2ccc(NCc3cc(O)ccc3O)cc2c(=O)n1CCc1ccc(F)cc1	0.78 µM
CCCCCCn1c(=O)oc2ccc(NCc3cc(O)ccc3O)cc2c1=O	0.27 µM
Oc1ccc(O)c(CNc2ccc(O)c(/C=C\CCc3ccccc3)c2)c1	0.7 µM
COc1ccc(NCc2cc(O)ccc2O)c2c1C(=O)N(CCc1ccc(F)cc1)C2	3.4 µM
Oc1ccc(O)c(CNc2ccc(O)c(/C=C/CCc3ccccc3)c2)c1	1.1 µM
O=C(NCCc1ccccc1)c1cc(NCc2cc(O)ccc2O)ccc1O	2.7 µM
O=C1c2c(O)ccc(NCc3cc(O)ccc3O)c2CN1CCc1ccccc1	2.3 µM
O=C(NCCc1ccc(F)cc1)c1cc(NCc2cc(O)ccc2O)ccc1O	0.22 µM

species: Homo sapiens; experiment: Cytotoxicity against melanoma UACC-62; type: functional; settings: not given; in short: as §1

SMILES	GI50
O=C1c2c(O)ccc(NCc3cc(O)ccc3O)c2CN1CCc1ccc(F)cc1	13.3 µM
CCCCCCNC(=O)c1cc(NCc2cc(O)ccc2O)ccc1O	12 µM
O=c1oc2ccc(NCc3cc(O)ccc3O)cc2c(=O)n1CCc1ccc(F)cc1	7 µM
CCCCCCn1c(=O)oc2ccc(NCc3cc(O)ccc3O)cc2c1=O	3.2 µM
Oc1ccc(O)c(CNc2ccc(O)c(/C=C\CCc3ccccc3)c2)c1	15.9 µM
COc1ccc(NCc2cc(O)ccc2O)c2c1C(=O)N(CCc1ccc(F)cc1)C2	19.1 µM
Oc1ccc(O)c(CNc2ccc(O)c(/C=C/CCc3ccccc3)c2)c1	18 µM
O=C(NCCc1ccccc1)c1cc(NCc2cc(O)ccc2O)ccc1O	14 µM
O=c1oc2ccc(NCc3cc(O)ccc3O)cc2c(=O)n1CCc1ccccc1	6 µM
O=C1c2c(O)ccc(NCc3cc(O)ccc3O)c2CN1CCc1ccccc1	10.1 µM
O=C(NCCc1ccc(F)cc1)c1cc(NCc2cc(O)ccc2O)ccc1O	0.41 µM

species: Homo sapiens; experiment: Cytotoxicity against renal SN12C; type: functional; settings: not given; in short: as §1

SMILES	GI50
O=C1c2c(O)ccc(NCc3cc(O)ccc3O)c2CN1CCc1ccc(F)cc1	16 µM
CCCCCCNC(=O)c1cc(NCc2cc(O)ccc2O)ccc1O	6.1 µM
O=c1oc2ccc(NCc3cc(O)ccc3O)cc2c(=O)n1CCc1ccc(F)cc1	6.6 µM
CCCCCCn1c(=O)oc2ccc(NCc3cc(O)ccc3O)cc2c1=O	4.2 µM
Oc1ccc(O)c(CNc2ccc(O)c(/C=C\CCc3ccccc3)c2)c1	17.8 µM
COc1ccc(NCc2cc(O)ccc2O)c2c1C(=O)N(CCc1ccc(F)cc1)C2	20.4 µM
Oc1ccc(O)c(CNc2ccc(O)c(/C=C/CCc3ccccc3)c2)c1	21.4 µM
O=C(NCCc1ccccc1)c1cc(NCc2cc(O)ccc2O)ccc1O	18 µM
O=c1oc2ccc(NCc3cc(O)ccc3O)cc2c(=O)n1CCc1ccccc1	9.6 µM
O=C1c2c(O)ccc(NCc3cc(O)ccc3O)c2CN1CCc1ccccc1	12.9 µM
O=C(NCCc1ccc(F)cc1)c1cc(NCc2cc(O)ccc2O)ccc1O	0.58 µM

target: Tubulin (Bos taurus, UniProt Q6B856+Q862L2+Q862F3); experiment: Inhibition of tubulin polymerization at concentration 10 uM; type: functional; settings: not given

SMILES	IC50
O=C1c2c(O)ccc(NCc3cc(O)ccc3O)c2CN1CCc1ccc(F)cc1	5.9 µM
CCCCCCNC(=O)c1cc(NCc2cc(O)ccc2O)ccc1O	3.6 µM
O=c1oc2ccc(NCc3cc(O)ccc3O)cc2c(=O)n1CCc1ccc(F)cc1	6.8 µM
CCCCCCn1c(=O)oc2ccc(NCc3cc(O)ccc3O)cc2c1=O	6 µM
Oc1ccc(O)c(CNc2ccc(O)c(/C=C\CCc3ccccc3)c2)c1	3.7 µM
COc1ccc(NCc2cc(O)ccc2O)c2c1C(=O)N(CCc1ccc(F)cc1)C2	5.9 µM
Oc1ccc(O)c(CNc2ccc(O)c(/C=C/CCc3ccccc3)c2)c1	7.2 µM
O=C(NCCc1ccccc1)c1cc(NCc2cc(O)ccc2O)ccc1O	3.6 µM
O=c1oc2ccc(NCc3cc(O)ccc3O)cc2c(=O)n1CCc1ccccc1	8.3 µM
O=C1c2c(O)ccc(NCc3cc(O)ccc3O)c2CN1CCc1ccccc1	7.4 µM
O=C(NCCc1ccc(F)cc1)c1cc(NCc2cc(O)ccc2O)ccc1O	4 µM

Source: ChEMBL document CHEMBL1135632, “Synthesis and investigation of conformationally restricted analogues of lavendustin A as cytotoxic inhibitors of tubulin polymerization” (J Med Chem, 2002)
